Measured values: ChEMBL document CHEMBL3779864, “Dual Alleviation of Acute and Neuropathic Pain by Fused Opioid Agonist-Neurokinin 1 Antagonist Peptidomimetics” (ACS Med Chem Lett, 2015)
Calls of active or inactive are those of the source. The rule behind the calls is not given here.

Legend:
[1] = target: Mu-type opioid receptor (Cavia porcellus, UniProt P97266); experiment: Agonist activity at mu opioid receptor in guinea pig ileum assessed as inhibition of electrically-stimulated muscle contraction; assay type: tissue-based
Sequence of Mu-type opioid receptor (Cavia porcellus, UniProt P97266) (P97266 whole entry): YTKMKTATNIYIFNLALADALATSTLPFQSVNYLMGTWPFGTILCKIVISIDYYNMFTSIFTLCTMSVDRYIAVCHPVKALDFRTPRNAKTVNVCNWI
Procedure, shortened: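 Guinea pig ileum preparation used as the MOR-representative functional assay. Values are means of 3–4 experiments.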

[2] = target: Delta-type opioid receptor (Mus musculus, UniProt P32300); experiment: Agonist activity at delta opioid receptor in mouse vas deferens assessed as inhibition of electrically-stimulated muscle contraction; assay type: tissue-based
Sequence of Delta-type opioid receptor (Mus musculus, UniProt P32300) (P32300 whole entry): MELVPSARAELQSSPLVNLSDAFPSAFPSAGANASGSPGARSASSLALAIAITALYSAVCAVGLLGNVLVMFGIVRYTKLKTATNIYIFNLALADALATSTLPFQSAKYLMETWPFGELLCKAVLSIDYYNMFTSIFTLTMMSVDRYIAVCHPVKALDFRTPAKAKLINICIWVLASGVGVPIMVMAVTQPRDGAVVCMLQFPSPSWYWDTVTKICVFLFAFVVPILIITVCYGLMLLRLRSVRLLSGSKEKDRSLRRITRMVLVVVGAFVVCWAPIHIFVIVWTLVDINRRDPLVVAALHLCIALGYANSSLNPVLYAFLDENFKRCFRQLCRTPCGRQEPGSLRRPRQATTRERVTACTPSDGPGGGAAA
Procedure, shortened: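 Electrically stimulated mouse vas deferens, a DOR-representative tissue assay. Means of 3–4 experiments.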

[3] = target: Substance-P receptor (Homo sapiens, UniProt P25103); experiment: Displacement of [3H]SP from human NK1 receptor transfected in CHO cells by liquid scintillation counting method; assay type: cell-based
Sequence of Substance-P receptor (P25103 whole entry): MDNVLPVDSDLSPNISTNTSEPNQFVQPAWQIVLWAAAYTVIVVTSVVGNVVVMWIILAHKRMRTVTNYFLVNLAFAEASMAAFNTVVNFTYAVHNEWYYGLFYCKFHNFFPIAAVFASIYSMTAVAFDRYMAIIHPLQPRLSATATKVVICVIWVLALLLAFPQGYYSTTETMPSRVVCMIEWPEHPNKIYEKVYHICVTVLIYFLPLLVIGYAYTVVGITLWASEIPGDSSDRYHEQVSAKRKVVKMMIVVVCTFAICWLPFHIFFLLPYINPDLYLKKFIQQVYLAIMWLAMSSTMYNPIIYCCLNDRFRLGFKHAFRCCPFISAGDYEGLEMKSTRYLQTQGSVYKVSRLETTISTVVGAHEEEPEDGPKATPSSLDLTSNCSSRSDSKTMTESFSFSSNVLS
Procedure, shortened: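 hNK1 receptor expressed in CHO cells, measured as [3H]SP displacement. Values are means of 3–4 experiments.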

[4] = target: Mu-type opioid receptor (Rattus norvegicus, UniProt P33535); experiment: Displacement of [3H]DAMGO from mu opioid receptor in rat brain membrane after 2 hrs; assay type: cell membranes
Sequence of Mu-type opioid receptor (Rattus norvegicus, UniProt P33535) (P33535 whole entry): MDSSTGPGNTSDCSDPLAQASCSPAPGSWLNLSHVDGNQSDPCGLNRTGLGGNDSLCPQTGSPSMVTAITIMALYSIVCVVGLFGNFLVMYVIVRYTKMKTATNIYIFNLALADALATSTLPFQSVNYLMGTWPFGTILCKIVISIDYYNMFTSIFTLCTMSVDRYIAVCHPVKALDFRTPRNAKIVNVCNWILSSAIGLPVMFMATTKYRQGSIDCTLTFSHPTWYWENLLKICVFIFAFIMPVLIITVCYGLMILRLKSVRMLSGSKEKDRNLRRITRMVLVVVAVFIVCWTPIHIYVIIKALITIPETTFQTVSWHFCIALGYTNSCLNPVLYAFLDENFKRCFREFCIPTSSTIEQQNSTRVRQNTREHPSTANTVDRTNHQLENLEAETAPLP
Procedure, shortened: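 Rat brain membranes, with [3H]DAMGO as the MOR radioligand, measured as displacement binding. Values are means of 3–4 experiments.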

[5] = target: Delta-type opioid receptor (Rattus norvegicus, UniProt P33533); experiment: Displacement of [3H]DSLET from delta opioid receptor in rat brain membrane after 2 hrs; assay type: cell membranes
Sequence of Delta-type opioid receptor (Rattus norvegicus, UniProt P33533) (P33533 whole entry): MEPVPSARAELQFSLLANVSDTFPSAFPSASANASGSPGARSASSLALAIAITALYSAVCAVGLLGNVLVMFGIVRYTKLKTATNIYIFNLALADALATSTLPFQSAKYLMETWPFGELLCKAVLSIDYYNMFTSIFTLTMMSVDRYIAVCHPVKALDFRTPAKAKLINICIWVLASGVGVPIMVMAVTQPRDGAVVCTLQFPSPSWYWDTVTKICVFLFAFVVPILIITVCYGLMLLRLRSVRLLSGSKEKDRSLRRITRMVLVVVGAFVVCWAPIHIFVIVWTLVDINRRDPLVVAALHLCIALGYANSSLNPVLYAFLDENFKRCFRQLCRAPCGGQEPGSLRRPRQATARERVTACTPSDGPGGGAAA
Procedure, shortened: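 Rat brain membranes, with [3H]DSLET as the DOR radioligand, measured as displacement binding. Values are means of 3–4 experiments.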

[6] = species: Rattus norvegicus; experiment: Antinociceptive activity in Wistar rat model of chronic constriction injury-induced neuropathic pain assessed as reduction in allodynia at 3.5 nmol, it QD for 6 consecutive days by von Frey test; assay type: functional, organism-based
Procedure, shortened: (§1)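 Rats with chronic constriction injury of the sciatic nerve, dosed intrathecally once daily for 6 consecutive days starting day 7 post-CCI. Allodynia measured by von Frey, hyperalgesia by cold plate. Doses: morphine 3.5 nmol, hybrids 0.8 or 1 nmol. Compared with vehicle-treated CCI rats and with morphine-treated CCI rats.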

[7] = species: Rattus norvegicus; experiment: Antinociceptive activity in Wistar rat model of chronic constriction injury-induced neuropathic pain assessed as reduction in allodynia at 0.8 to 3.5 nmol after 30 mins by von Frey test; assay type: functional, organism-based
Procedure, shortened: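 Rats underwent chronic constriction injury of the sciatic nerve. Seven days later, drug was given intrathecally as single injections at increasing doses. Allodynia was read by von Frey test 30 min after dosing and compared with vehicle-treated CCI rats.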

[8] = species: Rattus norvegicus; experiment: Antinociceptive activity in Wistar rat model of chronic constriction injury-induced neuropathic pain assessed as reduction in hyperalgesia at 0.8 to 3.5 nmol after 30 mins by cold plate test; assay type: functional, organism-based
Procedure, shortened: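 Rats underwent chronic constriction injury of the sciatic nerve. Seven days later, drug was given intrathecally as single injections at increasing doses. Hyperalgesia was read by cold plate test 30 min after dosing and compared with vehicle-treated CCI rats.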

[9] = test system: Rattus norvegicus; experiment: Antinociceptive activity in it dosed naive Wistar rat after 30 mins by tail flick test analysis; assay type: functional, organism-based
Procedure, shortened: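 Naïve rats were dosed intrathecally at several doses. Tail-flick latency was read 30 min after dosing and compared with vehicle-treated naïve rats.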

[10] = test system: Rattus norvegicus; experiment: Antinociceptive activity in Wistar rat model of chronic constriction injury-induced neuropathic pain assessed as reduction in allodynia at 1 nmol dosed on day7 after tolerance development with morphine dosed at 3.5 nmol, it QD for 6 days by von Frey test; assay type: functional, organism-based
Procedure, shortened: (§2)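 Cross-tolerance design in CCI rats: intrathecal dosing once daily for 6 days from day 7 post-CCI (morphine 3.5 nmol, hybrids 0.8 or 1 nmol). On day 7 of dosing (day 14 post-CCI), morphine-tolerant rats received a single hybrid dose and hybrid-tolerant rats received morphine 3.5 nmol. Read by von Frey or cold plate and compared with pretest, day 1 and day 6.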

[11] = species: Rattus norvegicus; experiment: Antinociceptive activity in naive Wistar rat at 10 nmol, it after 30 mins by tail flick test analysis; assay type: functional, organism-based
Procedure, shortened: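 Naïve rats dosed intrathecally, compared with vehicle-treated naïve rats. Tail-flick latency read 30 min after administration.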

[12] = species: Rattus norvegicus; experiment: Antinociceptive activity in Wistar rat model of chronic constriction injury-induced neuropathic pain assessed as reduction in hyperalgesia at 1 nmol, it QD for 6 consecutive days measured on day-4 and day-5 by cold plate test relative to morphine; assay type: functional, organism-based; procedure, shortened: as §1
[13] = test system: Rattus norvegicus; experiment: Antinociceptive activity in Wistar rat model of chronic constriction injury-induced neuropathic pain assessed as reduction in hyperalgesia at 3.5 nmol dosed on day7 after tolerance development with compound13 dosed at 1 nmol, it QD for 6 days by cold plate test; assay type: functional, organism-based; procedure, shortened: as §2
[14] = species: Rattus norvegicus; experiment: Potency index, ratio of antinociceptive activity of compound at 8 to 10 nmol, it to antinociceptive activity of morphine at 35 nmol, it in naive Wistar rat after 30 mins; assay type: functional
[15] = species: Rattus norvegicus; experiment: Antinociceptive activity in Wistar rat model of chronic constriction injury-induced neuropathic pain assessed as reduction in hyperalgesia at 1 nmol, it QD for 6 consecutive days by cols plate test; assay type: functional, organism-based; procedure, shortened: as §1
[16] = species: Rattus norvegicus; experiment: Antinociceptive activity in Wistar rat model of chronic constriction injury-induced neuropathic pain assessed as reduction in allodynia at 1 nmol, it QD for 6 consecutive days by von Frey test; assay type: functional, organism-based; procedure, shortened: as §1
[17] = test system: Rattus norvegicus; experiment: Potency index, ratio of antiallodynic effect of compound to antiallodynic effect of morphine in it dosed naive Wistar rat at 0.8 to 3.5 nmol after 30 mins by cold plate test; assay type: functional
[18] = test system: Rattus norvegicus; experiment: Antinociceptive activity in Wistar rat model of chronic constriction injury-induced neuropathic pain assessed as reduction in hyperalgesia at 1 nmol dosed on day7 after tolerance development with morphine dosed at 3.5 nmol, it QD for 6 days by cold plate test; assay type: functional, organism-based; procedure, shortened: as §2
[19] = test system: Rattus norvegicus; experiment: Antinociceptive activity in Wistar rat model of chronic constriction injury-induced neuropathic pain assessed as reduction in hyperalgesia at 0.8 nmol dosed on day7 after tolerance development with morphine dosed at 3.5 nmol, it QD for 6 days by cold plate test; assay type: functional, organism-based
Procedure, shortened: (§3)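 Rats with sciatic nerve CCI got morphine 3.5 nmol i.t. once daily for 6 days, starting day 7 after CCI. On day 7 of repeated dosing (day 14 after CCI) they received a single i.t. dose of 0.8 nmol. Allodynia was read by von Frey and hyperalgesia by cold plate. Each was compared with pretest, with day 6 and with day 1 of dosing.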

[20] = species: Rattus norvegicus; experiment: Antinociceptive activity in Wistar rat model of chronic constriction injury-induced neuropathic pain assessed as reduction in hyperalgesia at 0.8 nmol, it QD for 6 consecutive days measured on day-4 and day-5 by cold plate test relative to morphine; assay type: functional, organism-based
Procedure, shortened: (§4)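 Starting day 7 after sciatic nerve CCI, rats got 0.8 nmol i.t. once daily for 6 consecutive days. Allodynia was read by von Frey and hyperalgesia by cold plate. Comparisons were against vehicle-treated CCI rats and against rats given morphine 3.5 nmol i.t. on the same schedule.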

[21] = species: Rattus norvegicus; experiment: Antinociceptive activity in Wistar rat model of chronic constriction injury-induced neuropathic pain assessed as reduction in hyperalgesia at 0.8 nmol, it QD for 6 consecutive days by cols plate test; assay type: functional, organism-based; procedure, shortened: as §4
[22] = species: Rattus norvegicus; experiment: Antinociceptive activity in Wistar rat model of chronic constriction injury-induced neuropathic pain assessed as reduction in allodynia at 0.8 nmol, it QD for 6 consecutive days by von Frey test; assay type: functional, organism-based; procedure, shortened: as §4
[23] = species: Rattus norvegicus; experiment: Antinociceptive activity in naive Wistar rat at 8 nmol, it after 2 hrs by tail flick test analysis; assay type: functional, organism-based
Procedure, shortened: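 Naïve rats got an intrathecal dose. The tail-flick response was followed over time up to 2 h after dosing.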

[24] = test system: Rattus norvegicus; experiment: Antinociceptive activity in Wistar rat model of chronic constriction injury-induced neuropathic pain assessed as reduction in allodynia at 0.8 nmol dosed on day7 after tolerance development with morphine dosed at 3.5 nmol, it QD for 6 days by von Frey test; assay type: functional, organism-based; procedure, shortened: as §3
[25] = test system: Rattus norvegicus; experiment: Antinociceptive activity in Wistar rat model of chronic constriction injury-induced neuropathic pain assessed as reduction in hyperalgesia at 3.5 nmol dosed on day7 after tolerance development with compound12 dosed at 0.8 nmol, it QD for 6 days by cold plate test; assay type: functional, organism-based; procedure, shortened: as §2
[26] = species: Rattus norvegicus; experiment: Antinociceptive activity in Wistar rat model of chronic constriction injury-induced neuropathic pain assessed as reduction in hyperalgesia at 3.5 nmol, it QD for 6 consecutive days by cols plate test; assay type: functional, organism-based; procedure, shortened: as §1
[27] = species: Rattus norvegicus; experiment: Antinociceptive activity in naive Wistar rat at 35 nmol, it after 2 hrs by tail flick test analysis; assay type: functional, organism-based

| SMILES | IC50 [1] | IC50 [2] | Ki [3] | Ki [4] | Ki [5] | Activity [6] | Activity [7] | Activity [8] | Ratio [14] | other results |
| --- | --- | --- | --- | --- | --- | --- | --- | --- | --- | --- |
| Cc1cc(O)cc(C)c1C[C@H](N)C(=O)N[C@H](CCCNC(=N)N)C(=O)N[C@@H](Cc1ccccc1)C(=O)N[C@@H](CCCCN)CC(=O)N1CC[C@@H](C(=O)N(C)Cc2cc(C(F)(F)F)cc(C(F)(F)F)c2)[C@H](c2ccccc2)C1 | 538 nM | 1660 nM | 2.2 nM | 20.2 nM | > 1000 nM |  |  |  |  |  |
| Cc1cc(O)cc(C)c1C[C@H](N)C(=O)N[C@H](CCCNC(=N)N)C(=O)N[C@@H](Cc1ccccc1)C(=O)N[C@@H](CCCCN)C(=O)N1CCN([C@@H]2CCN(C(=O)c3cc(C(F)(F)F)cc(C(F)(F)F)c3)C[C@@H]2c2ccccc2)CC1 | 137 nM | 384 nM | 0.99 nM | 9.91 nM | 533 nM |  |  |  |  |  |
| Cc1cc(O)cc(C)c1C[C@H](N)C(=O)N[C@H](CCCNC(=N)N)C(=O)N[C@@H](Cc1ccccc1)C(=O)N[C@@H](CCCCN)C(=O)N1CC[C@@H](C(=O)N(C)Cc2cc(C(F)(F)F)cc(C(F)(F)F)c2)[C@H](c2ccccc2)C1 | 658 nM | 349 nM | 1.2 nM | 39.8 nM | 339 nM |  |  |  |  |  |
| Cc1cc(O)cc(C)c1C[C@H](N)C(=O)N[C@H](CCCNC(=N)N)C(=O)N[C@@H](Cc1ccccc1)C(=O)N[C@@H](CCCCN)CC(N)=O | 5.9 nM | 7.7 nM |  | 0.187 nM | 290 nM |  |  |  |  |  |
| Cc1cc(O)cc(C)c1C[C@H](N)C(=O)N[C@H](CCCNC(=N)N)C(=O)N[C@@H](Cc1ccccc1)C(=O)N[C@@H](CCCCN)C(=O)N(C)[C@@H]1CCN(C(=O)c2cc(C(F)(F)F)cc(C(F)(F)F)c2)C[C@@H]1c1ccccc1 | 70.2 nM | 814 nM | 1.1 nM | 54 nM | > 1000 nM |  |  |  |  |  |
| CN[C@@H]1CCN(C(=O)c2cc(C(F)(F)F)cc(C(F)(F)F)c2)C[C@@H]1c1ccccc1 |  |  |  |  |  | inactive | Active | Active |  | Activity [9]: inactive |
| Cc1cc(O)cc(C)c1C[C@H](N)C(=O)N[C@H](CCCNC(=N)N)C(=O)N[C@H]1Cc2ccccc2CN(CCC(=O)N2CC[C@@H](C(=O)N(C)Cc3cc(C(F)(F)F)cc(C(F)(F)F)c3)[C@H](c3ccccc3)C2)C1=O | 30.1 nM | 10.3 nM | 1.9 nM | 3.07 nM | 7.07 nM |  |  |  |  |  |
| Cc1cc(O)cc(C)c1C[C@H](N)C(=O)N[C@H](CCCNC(=N)N)C(=O)N[C@H]1Cc2ccccc2CN(CCC(=O)N(C)[C@@H]2CCN(C(=O)c3cc(C(F)(F)F)cc(C(F)(F)F)c3)C[C@@H]2c2ccccc2)C1=O | 13 nM | 12.6 nM | 1.4 nM | 1.82 nM | 11.2 nM | inactive | Active | Active | 3.5 | Activity [10]: Active; Activity [11]: Active; Activity [12]: Active; Activity [13]: Active; Activity [15]: inactive; Activity [16]: inactive; Ratio [17]: 3.5; Activity [18]: Active |
| Cc1cc(O)cc(C)c1C[C@H](N)C(=O)N[C@H](CCCNC(=N)N)C(=O)N[C@H]1Cc2ccccc2CN(CCC(=O)N2CCN([C@@H]3CCN(C(=O)c4cc(C(F)(F)F)cc(C(F)(F)F)c4)C[C@@H]3c3ccccc3)CC2)C1=O | 20.3 nM | 14.1 nM | 1.4 nM | 1.18 nM | 10.6 nM | inactive | Active | Active | 3.5 | Activity [19]: Active; Activity [20]: Active; Activity [21]: Active; Activity [13]: Active; Activity [22]: inactive; Activity [23]: Active; Activity [24]: Active; Ratio [17]: 3.5 |
| CN1CC[C@]23c4c5ccc(O)c4O[C@H]2[C@@H](O)C=C[C@H]3[C@H]1C5 [MORPHINE] |  |  |  |  |  | inactive | Active | Active | 3.5 | Activity [25]: Active; Activity [26]: Active; Activity [27]: Active |
